The array DNA melting data of Ke et al. (doi:10.1101/2024.01.08.574731)

Columns and labels:
[1] = folding enthalpy; higher = less favourable; fluorescence melt of hairpins on a sequencing array, two-state fit; conditions: sodium 0.088 M
Procedure, shortened: (§1)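 To match UV melts, fitted temperatures were raised by 9.35 °C. These fits were bootstrapped two-state models that gave melting temperature and folding enthalpy, combined by inverse variance over four replicates. The input was normalised Cy3 fluorescence of library hairpins with annealed Cy3 and quencher oligos on a sequenced MiSeq flow cell, imaged in 50 mM Na-HEPES pH 8.0, 25 mM NaCl in 2.5 °C steps up to 60 °C.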

[2] = melting temperature; fluorescence melt of hairpins on a sequencing array, two-state fit, raised by 9.35 °C to match UV melts; conditions: sodium 0.088 M
Procedure, shortened: as §1

Row | Sequence | folding enthalpy [1] | Tm [2]
1 | GATCTGACGACAGATC ((((((....)))))) | -35 kcal/mol | 48.5 °C
2 | GATCTGAGAACAGATC ((((((....)))))) | -27.5 kcal/mol | 45.1 °C
3 | GATCTGAGCCCAGATC ((((((....)))))) | -29.7 kcal/mol | 47.3 °C
4 | GATCTGAGGTCAGATC ((((((....)))))) | -40.6 kcal/mol | 49.4 °C
5 | GATCTGAGTTCAGATC ((((((....)))))) | -43.7 kcal/mol | 49.9 °C
6 | GATCTGATGACAGATC ((((((....)))))) | -34.8 kcal/mol | 48.8 °C
7 | GATCTGATGGCAGATC ((((((....)))))) | -36.5 kcal/mol | 47.7 °C
8 | GATCTGCAATCAGATC ((((((....)))))) | -36.7 kcal/mol | 47.2 °C
9 | GATCTGCACCCAGATC ((((((....)))))) | -33.4 kcal/mol | 47.8 °C
10 | GATCTGCACTCAGATC ((((((....)))))) | -34.1 kcal/mol | 48.9 °C
11 | GATCTGCAGCCAGATC ((((((....)))))) | -32.6 kcal/mol | 48.9 °C
12 | GATCTGCCAGCAGATC ((((((....)))))) | -38.6 kcal/mol | 57.7 °C
13 | GATCTGCCGCCAGATC ((((((....)))))) | -31.9 kcal/mol | 51.4 °C
14 | GATCTGCCGTCAGATC ((((((....)))))) | -37.8 kcal/mol | 50.2 °C
15 | GATCTGCGAAAGCACATC (((.(((....))).))) | -13.5 kcal/mol | 30.4 °C
16 | GATCTGCGACAGATC ((((((...)))))) | -26.2 kcal/mol | 47.3 °C
17 | GATCTGCGGACAGATC ((((((....)))))) | -28.2 kcal/mol | 50.4 °C
18 | GATCTGCGTACAGATC ((((((....)))))) | -36.4 kcal/mol | 53.9 °C
19 | GATCTGCGTGCAGATC ((((((....)))))) | -34.5 kcal/mol | 66.7 °C
20 | GATCTGCTCCAGATC ((((((...)))))) | -31.1 kcal/mol | 50.4 °C

Row | Sequence | folding enthalpy [1] | Tm [2]
21 | GATCTGGATCAGATC ((((((...)))))) | -29.6 kcal/mol | 47.9 °C
22 | GATCTGGATCCAGATC ((((((....)))))) | -55.9 kcal/mol | 54.1 °C
23 | GATCTGGGGGCAGATC ((((((....)))))) | -41 kcal/mol | 51 °C
24 | GATCTGGGTCAGATC ((((((...)))))) | -35.9 kcal/mol | 48.6 °C
25 | GATCTGGGTGCAGATC ((((((....)))))) | -47.2 kcal/mol | 52.5 °C
26 | GATCTGGTACAGATC ((((((...)))))) | -41.3 kcal/mol | 60.8 °C
27 | GATCTGGTACCAGATC ((((((....)))))) | -37.8 kcal/mol | 56 °C
28 | GATCTGGTCTCAGATC ((((((....)))))) | -43 kcal/mol | 53 °C
29 | GATCTGGTGACAGATC ((((((....)))))) | -40.8 kcal/mol | 56.4 °C
30 | GATCTGGTTGCAGATC ((((((....)))))) | -42.9 kcal/mol | 51.1 °C
31 | GATCTGTAGCCAGATC ((((((....)))))) | -34.1 kcal/mol | 48.6 °C
32 | GATCTGTATCAGATC ((((((...)))))) | -34.4 kcal/mol | 48.2 °C
33 | GATCTGTATGCAGATC ((((((....)))))) | -38.8 kcal/mol | 54.9 °C
34 | GATCTGTCCACAGATC ((((((....)))))) | -40.8 kcal/mol | 55.6 °C
35 | GATCTGTCCCAGATC ((((((...)))))) | -33.6 kcal/mol | 49.5 °C
36 | GATCTGTCTGCAGATC ((((((....)))))) | -42.1 kcal/mol | 52.9 °C
37 | GATCTGTGCTCAGATC ((((((....)))))) | -39 kcal/mol | 50.6 °C
38 | GATCTGTGGCAGATC ((((((...)))))) | -30.3 kcal/mol | 49.1 °C
39 | GATCTGTGGGCAGATC ((((((....)))))) | -49.7 kcal/mol | 54.3 °C
40 | GATCTGTGTGCAGATC ((((((....)))))) | -46.9 kcal/mol | 56.4 °C
